Measured values: ChEMBL document CHEMBL1134050, “Phenyl benzenesulfonamides are novel and selective 5-HT6 antagonists: identification of N-(2,5-dibromo-3-fluorophenyl)-4-methoxy-3-piperazin-1-ylbenzenesulfonamide (SB-357134)” (Bioorg Med Chem Lett, 2001)
Values belong to the compound of their own block, whether it stands above or below them.

Assays:
[1] = biological target: 5-hydroxytryptamine receptor 6 (Homo sapiens, UniProt P50406); experiment: Binding affinity against human 5-hydroxytryptamine 6 receptor
Chain of 5-hydroxytryptamine receptor 6 (P50406 whole entry, the tested form may be a part): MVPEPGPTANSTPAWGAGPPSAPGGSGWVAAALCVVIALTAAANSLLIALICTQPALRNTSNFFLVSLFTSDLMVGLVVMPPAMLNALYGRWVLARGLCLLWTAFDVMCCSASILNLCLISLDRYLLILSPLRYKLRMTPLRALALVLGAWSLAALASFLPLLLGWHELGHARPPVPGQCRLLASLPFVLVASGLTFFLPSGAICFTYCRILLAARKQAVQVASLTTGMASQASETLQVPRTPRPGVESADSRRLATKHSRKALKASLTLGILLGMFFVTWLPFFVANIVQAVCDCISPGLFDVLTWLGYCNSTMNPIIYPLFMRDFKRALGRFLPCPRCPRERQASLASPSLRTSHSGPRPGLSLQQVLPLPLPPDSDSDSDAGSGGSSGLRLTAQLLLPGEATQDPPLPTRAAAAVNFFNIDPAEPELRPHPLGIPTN

[2] = Plasma Clearance measured at steady-state following iv infusion at 0.6 mg/kg/h in rats; format: ADME, organism-based; set-up: route intravenous; details: rat, 0.6 mg/kg/h infusion
Rattus norvegicus = organism: Rattus norvegicus; experiment: Blood: Brain distribution ratio is determined in rat; format: ADME, organism-based
How it was run: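 Rats received iv infusion for 8 h, and the brain:blood ratio was taken at steady state.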

[3] = biological target: 5-hydroxytryptamine receptor 1B (Homo sapiens, UniProt P28222); experiment: Compound was evaluated for binding affinity against human cloned 5-hydroxytryptamine 1B receptor in CHO cells using [3H]5-HT as the radioligand; format: cell-based
Chain of 5-hydroxytryptamine receptor 1B (P28222 whole entry): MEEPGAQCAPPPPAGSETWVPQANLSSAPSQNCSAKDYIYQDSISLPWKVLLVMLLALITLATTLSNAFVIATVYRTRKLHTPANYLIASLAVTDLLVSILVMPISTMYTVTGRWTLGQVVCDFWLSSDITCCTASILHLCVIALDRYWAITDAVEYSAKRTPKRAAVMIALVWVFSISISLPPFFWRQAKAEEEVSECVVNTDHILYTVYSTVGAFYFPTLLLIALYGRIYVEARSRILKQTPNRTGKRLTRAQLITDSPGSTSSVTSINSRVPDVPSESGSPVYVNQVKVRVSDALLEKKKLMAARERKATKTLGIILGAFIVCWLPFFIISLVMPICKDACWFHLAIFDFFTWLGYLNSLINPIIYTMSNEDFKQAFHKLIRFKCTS
How it was run: (§1)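 Radioligand binding to human cloned receptors: 5-HT1A in HEK 293 cells with [3H]-8-OH-DPAT; 5-HT1B and 5-HT1E in CHO cells with [3H]-5-HT; 5-HT2B in HEK 293 cells with [3H]-5-HT; D2 and D3 in CHO cells with [125I]-iodosulpride. Values are the mean of at least two determinations, each within 0.2 log unit of the mean.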

[4] = biological target: 5-hydroxytryptamine receptor 1D (Homo sapiens, UniProt P28221); experiment: Compound was evaluated for binding affinity against human cloned 5-hydroxytryptamine 1D receptor in CHO cells using [3H]5-HT as the radioligand; format: cell-based
Chain of 5-hydroxytryptamine receptor 1D (P28221 whole entry): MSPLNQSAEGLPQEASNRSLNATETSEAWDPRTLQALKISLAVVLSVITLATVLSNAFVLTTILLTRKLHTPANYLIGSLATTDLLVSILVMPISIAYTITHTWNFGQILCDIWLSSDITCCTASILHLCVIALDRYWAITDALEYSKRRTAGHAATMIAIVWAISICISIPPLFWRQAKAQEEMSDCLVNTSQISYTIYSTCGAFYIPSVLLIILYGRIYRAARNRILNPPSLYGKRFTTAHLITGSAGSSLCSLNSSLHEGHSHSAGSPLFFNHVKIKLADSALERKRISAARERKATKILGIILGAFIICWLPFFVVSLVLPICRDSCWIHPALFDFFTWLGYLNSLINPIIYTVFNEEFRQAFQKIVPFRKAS

[5] = biological target: 5-hydroxytryptamine receptor 1E (Homo sapiens, UniProt P28566); experiment: Compound was evaluated for binding affinity against human cloned 5-hydroxytryptamine 1E receptor in CHO cells using [3H]5-HT as the radioligand; format: cell-based; how it was run: as §1
Chain of 5-hydroxytryptamine receptor 1E (P28566 whole entry): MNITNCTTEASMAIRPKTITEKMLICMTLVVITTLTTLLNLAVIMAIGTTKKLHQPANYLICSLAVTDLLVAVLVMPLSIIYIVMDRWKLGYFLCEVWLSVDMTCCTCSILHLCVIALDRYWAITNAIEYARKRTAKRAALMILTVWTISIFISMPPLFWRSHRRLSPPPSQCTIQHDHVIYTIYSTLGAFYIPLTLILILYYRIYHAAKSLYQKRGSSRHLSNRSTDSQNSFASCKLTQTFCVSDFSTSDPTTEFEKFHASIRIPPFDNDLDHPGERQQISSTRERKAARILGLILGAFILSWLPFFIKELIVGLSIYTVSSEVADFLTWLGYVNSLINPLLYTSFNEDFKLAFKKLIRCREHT

[6] = biological target: 5-hydroxytryptamine receptor 2A (Homo sapiens, UniProt P28223); experiment: Compound was evaluated for binding affinity against human cloned 5-hydroxytryptamine 2A receptor in HEK 293 cells using [3H]ketanserin as the radioligand; format: cell-based, HEK293
Chain of 5-hydroxytryptamine receptor 2A (P28223 whole entry): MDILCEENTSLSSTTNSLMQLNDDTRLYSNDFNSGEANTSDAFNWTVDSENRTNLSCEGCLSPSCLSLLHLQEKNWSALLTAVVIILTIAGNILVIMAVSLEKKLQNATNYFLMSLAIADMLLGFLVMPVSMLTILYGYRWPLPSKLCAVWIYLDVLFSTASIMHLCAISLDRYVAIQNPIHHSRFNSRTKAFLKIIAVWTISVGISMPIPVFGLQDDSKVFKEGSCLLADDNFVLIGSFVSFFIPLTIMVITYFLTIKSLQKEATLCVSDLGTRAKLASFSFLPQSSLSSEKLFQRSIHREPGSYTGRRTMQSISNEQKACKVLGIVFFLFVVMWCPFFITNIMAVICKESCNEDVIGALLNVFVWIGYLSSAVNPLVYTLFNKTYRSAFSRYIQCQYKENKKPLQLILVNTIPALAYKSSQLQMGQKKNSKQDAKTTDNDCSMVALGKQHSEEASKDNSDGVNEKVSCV

[7] = biological target: T1, 5-hydroxytryptamine receptor 1F (Homo sapiens, UniProt P30939); experiment: Compound was evaluated for binding affinity against human cloned 5-hydroxytryptamine 1F receptor in CHO cells using [3H]-5-HT as the radioligand; format: cell-based
T1 sequence (P30939 whole entry): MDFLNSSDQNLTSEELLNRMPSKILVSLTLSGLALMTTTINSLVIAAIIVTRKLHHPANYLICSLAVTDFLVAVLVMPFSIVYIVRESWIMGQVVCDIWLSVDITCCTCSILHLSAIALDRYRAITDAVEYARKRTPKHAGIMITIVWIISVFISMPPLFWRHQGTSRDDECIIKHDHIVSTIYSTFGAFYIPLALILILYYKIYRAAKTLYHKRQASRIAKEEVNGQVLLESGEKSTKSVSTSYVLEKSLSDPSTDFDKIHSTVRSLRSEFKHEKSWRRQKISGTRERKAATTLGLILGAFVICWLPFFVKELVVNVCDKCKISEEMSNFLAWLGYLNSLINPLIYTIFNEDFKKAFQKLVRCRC

[8] = biological target: T2, 5-hydroxytryptamine receptor 2C (Homo sapiens, UniProt P28335); experiment: Compound was evaluated for binding affinity against human cloned 5-hydroxytryptamine 2C receptor in HEK 293 cells using [3H]mesulergine as the radioligand; format: cell-based, HEK293
T2 sequence (P28335 whole entry): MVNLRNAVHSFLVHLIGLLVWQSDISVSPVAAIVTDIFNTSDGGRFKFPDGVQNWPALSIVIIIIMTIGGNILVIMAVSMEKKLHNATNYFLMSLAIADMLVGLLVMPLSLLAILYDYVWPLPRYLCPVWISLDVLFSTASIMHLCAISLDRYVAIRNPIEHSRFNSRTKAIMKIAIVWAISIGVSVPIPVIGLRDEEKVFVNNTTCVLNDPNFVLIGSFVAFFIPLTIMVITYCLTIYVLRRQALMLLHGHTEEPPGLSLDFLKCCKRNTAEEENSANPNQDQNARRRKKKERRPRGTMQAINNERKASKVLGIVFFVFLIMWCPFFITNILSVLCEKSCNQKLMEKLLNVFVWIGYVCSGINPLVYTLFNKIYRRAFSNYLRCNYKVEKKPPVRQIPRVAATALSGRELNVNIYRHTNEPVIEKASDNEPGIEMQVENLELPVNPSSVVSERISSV

[9] = biological target: 5-hydroxytryptamine receptor 2B (Homo sapiens, UniProt P41595); experiment: Compound was evaluated for binding affinity against human cloned 5-HT2B receptor in HEK 293 cells using [3H]5-HT as the radioligand; format: cell-based, HEK293; how it was run: as §1
Chain of 5-hydroxytryptamine receptor 2B (P41595 whole entry): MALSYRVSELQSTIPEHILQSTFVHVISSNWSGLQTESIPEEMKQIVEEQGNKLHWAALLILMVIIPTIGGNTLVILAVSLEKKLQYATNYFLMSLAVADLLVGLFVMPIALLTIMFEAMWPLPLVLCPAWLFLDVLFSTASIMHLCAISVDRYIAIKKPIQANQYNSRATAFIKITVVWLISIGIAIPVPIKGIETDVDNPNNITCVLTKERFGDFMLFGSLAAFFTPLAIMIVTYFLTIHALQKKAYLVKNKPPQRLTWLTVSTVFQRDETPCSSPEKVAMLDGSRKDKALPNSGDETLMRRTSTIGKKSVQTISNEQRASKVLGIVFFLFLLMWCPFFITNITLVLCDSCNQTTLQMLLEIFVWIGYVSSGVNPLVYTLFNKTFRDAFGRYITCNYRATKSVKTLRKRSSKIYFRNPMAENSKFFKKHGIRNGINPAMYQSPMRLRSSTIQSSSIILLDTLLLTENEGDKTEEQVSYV

[10] = biological target: 5-hydroxytryptamine receptor 4 (Homo sapiens, UniProt Q13639); experiment: Compound was evaluated for the binding affinity against human cloned 5-hydroxytryptamine 4 receptor in HeLa cells using [3H]-LSD as the radioligand; format: cell-based
Chain of 5-hydroxytryptamine receptor 4 (Q13639 whole entry): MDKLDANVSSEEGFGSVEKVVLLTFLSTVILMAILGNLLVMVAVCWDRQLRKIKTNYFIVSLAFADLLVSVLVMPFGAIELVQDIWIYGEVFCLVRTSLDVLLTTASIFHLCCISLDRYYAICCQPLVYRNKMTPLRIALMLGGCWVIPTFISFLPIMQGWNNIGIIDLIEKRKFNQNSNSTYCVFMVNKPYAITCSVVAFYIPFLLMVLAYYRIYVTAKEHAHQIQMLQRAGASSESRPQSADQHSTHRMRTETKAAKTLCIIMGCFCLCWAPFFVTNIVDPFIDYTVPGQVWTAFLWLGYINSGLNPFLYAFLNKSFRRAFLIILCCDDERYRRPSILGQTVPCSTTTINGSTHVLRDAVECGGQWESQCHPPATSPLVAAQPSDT

[11] = biological target: 5-hydroxytryptamine receptor 7 (Homo sapiens, UniProt P34969); experiment: Compound was evaluated for binding affinity against human cloned 5-hydroxytryptamine 7 receptor in HEK 293 cells using [3H]5-CT as the radioligand (n=3); format: cell-based, HEK293
Chain of 5-hydroxytryptamine receptor 7 (P34969 whole entry): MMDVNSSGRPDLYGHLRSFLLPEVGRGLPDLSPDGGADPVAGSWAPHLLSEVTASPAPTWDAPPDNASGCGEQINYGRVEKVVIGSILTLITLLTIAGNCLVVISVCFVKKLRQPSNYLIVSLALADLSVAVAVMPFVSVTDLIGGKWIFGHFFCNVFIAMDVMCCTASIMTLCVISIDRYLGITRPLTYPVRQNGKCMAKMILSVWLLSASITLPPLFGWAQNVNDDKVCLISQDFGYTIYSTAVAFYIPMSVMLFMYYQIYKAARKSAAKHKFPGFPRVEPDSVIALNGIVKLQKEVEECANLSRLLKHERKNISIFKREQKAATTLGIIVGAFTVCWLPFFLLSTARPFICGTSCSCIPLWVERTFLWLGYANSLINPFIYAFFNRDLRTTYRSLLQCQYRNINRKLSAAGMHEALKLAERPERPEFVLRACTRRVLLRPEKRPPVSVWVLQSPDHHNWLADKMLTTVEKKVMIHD

[12] = Bioavailability in rat (dose 3 mg/kg in 1% methylcellulose ); format: ADME, organism-based; details: in vivo
How it was run: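 Oral suspension dose of 3 mg/kg in 1% methylcellulose (v/v) aq to rats (n=3). Blood levels were measured by LC/MS/MS to derive AUC/dose and bioavailability.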

[13] = biological target: T3, Alpha-1B adrenergic receptor (Homo sapiens, UniProt P35368); experiment: Compound was evaluated for binding affinity against Alpha-1B adrenergic receptor
T3 sequence (P35368 whole entry): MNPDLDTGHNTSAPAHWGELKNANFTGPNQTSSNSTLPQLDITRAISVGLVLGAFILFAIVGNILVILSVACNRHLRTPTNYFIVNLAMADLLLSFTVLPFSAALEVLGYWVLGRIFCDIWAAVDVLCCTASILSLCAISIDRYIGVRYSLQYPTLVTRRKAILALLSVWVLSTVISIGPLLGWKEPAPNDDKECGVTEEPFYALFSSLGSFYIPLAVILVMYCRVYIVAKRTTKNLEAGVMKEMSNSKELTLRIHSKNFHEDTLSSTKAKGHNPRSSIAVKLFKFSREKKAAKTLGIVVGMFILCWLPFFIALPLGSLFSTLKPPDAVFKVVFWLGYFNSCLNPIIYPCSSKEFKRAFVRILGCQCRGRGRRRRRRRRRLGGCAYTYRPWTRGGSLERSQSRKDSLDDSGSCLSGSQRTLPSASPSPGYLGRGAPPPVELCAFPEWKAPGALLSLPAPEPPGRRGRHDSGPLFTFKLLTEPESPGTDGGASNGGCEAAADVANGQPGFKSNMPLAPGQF

D(3) dopamine receptor = D(3) dopamine receptor (Homo sapiens, UniProt P35462); experiment: Compound was evaluated for binding affinity against Dopamine receptor D3 in CHO cells using [125I]iodosulpiride as the radioligand; format: cell-based; how it was run: as §1
Chain of D(3) dopamine receptor (P35462 whole entry): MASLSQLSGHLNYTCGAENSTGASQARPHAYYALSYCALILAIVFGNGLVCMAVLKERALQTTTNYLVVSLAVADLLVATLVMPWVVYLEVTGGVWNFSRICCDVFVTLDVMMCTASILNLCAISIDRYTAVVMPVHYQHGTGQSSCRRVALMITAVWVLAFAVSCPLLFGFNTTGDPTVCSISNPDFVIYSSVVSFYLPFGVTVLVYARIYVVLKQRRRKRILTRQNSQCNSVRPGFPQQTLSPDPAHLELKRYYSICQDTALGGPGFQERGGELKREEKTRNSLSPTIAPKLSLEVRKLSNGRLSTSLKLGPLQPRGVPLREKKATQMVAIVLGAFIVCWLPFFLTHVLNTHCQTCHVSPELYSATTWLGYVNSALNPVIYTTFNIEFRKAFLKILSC

D(2) dopamine receptor = D(2) dopamine receptor (Homo sapiens, UniProt P14416); experiment: Compound was evaluated for binding affinity against Dopamine receptor D2 in CHO cells using [125I]iodosulpiride as the radioligand; format: cell-based; how it was run: as §1
Chain of D(2) dopamine receptor (P14416 whole entry): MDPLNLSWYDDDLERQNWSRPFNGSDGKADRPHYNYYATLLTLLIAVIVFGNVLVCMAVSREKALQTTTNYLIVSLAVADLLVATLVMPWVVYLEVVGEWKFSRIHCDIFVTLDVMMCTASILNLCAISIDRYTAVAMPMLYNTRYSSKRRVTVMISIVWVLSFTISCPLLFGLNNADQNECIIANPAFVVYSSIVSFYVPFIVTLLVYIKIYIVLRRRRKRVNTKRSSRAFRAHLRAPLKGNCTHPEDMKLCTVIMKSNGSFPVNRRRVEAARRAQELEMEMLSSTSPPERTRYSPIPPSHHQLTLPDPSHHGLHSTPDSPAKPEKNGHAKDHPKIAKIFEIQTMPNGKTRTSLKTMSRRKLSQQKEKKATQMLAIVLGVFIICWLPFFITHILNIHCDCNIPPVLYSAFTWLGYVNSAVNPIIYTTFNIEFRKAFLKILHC

[14] = biological target: T4, 5-hydroxytryptamine receptor 1A (Homo sapiens, UniProt P08908); experiment: Compound was evaluated for binding affinity against human cloned 5-hydroxytryptamine 1A receptor in HEK 293 cells using [3H]8-OH-DPAT as the radioligand; format: cell-based, HEK293; how it was run: as §1
T4 sequence (P08908 whole entry): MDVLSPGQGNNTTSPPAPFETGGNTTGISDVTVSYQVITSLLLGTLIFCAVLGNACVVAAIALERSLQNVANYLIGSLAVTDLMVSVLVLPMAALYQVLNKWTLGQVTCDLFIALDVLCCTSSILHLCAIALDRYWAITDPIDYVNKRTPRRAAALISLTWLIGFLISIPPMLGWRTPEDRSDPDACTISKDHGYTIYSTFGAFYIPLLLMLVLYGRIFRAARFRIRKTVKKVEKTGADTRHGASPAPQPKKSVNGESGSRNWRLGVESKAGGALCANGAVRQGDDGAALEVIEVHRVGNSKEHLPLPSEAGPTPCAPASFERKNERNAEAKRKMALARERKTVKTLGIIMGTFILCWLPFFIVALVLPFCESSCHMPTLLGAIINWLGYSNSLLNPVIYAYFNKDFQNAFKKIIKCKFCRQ

Compound: COc1ccc(S(=O)(=O)Nc2cc(Br)cc(Br)c2)cc1N1CCNCC1
Ki [1]: 0.501 nM

Compound: COc1ccc(S(=O)(=O)Nc2cc(Br)cc(Cl)c2Br)cc1N1CCNCC1
Ki [1]: 3.98 nM

Ki [1]: 0.794 nM
Compound: COc1ccc(S(=O)(=O)N2CCCc3c(Cl)cc(Cl)cc32)cc1N1CCNCC1

Ki [1]: 0.794 nM
Compound: COc1ccc(S(=O)(=O)N2c3ccccc3CC2(C)C)cc1N1CCNCC1

Compound: COc1ccc(S(=O)(=O)Nc2cc(Br)cc(Cl)c2Cl)cc1N1CCNCC1
Ki [1]: 3.98 nM

Ki [1]: 0.316 nM
Compound: COc1ccc(S(=O)(=O)N2CCCc3ccc(Br)cc32)cc1N1CCNCC1

Compound: COc1ccc(S(=O)(=O)N2CCc3cc(I)ccc32)cc1N1CCNCC1
Ki [1]: 3.98 nM

Compound: COc1ccc(S(=O)(=O)Nc2cc(Br)cc(Br)c2Cl)cc1N1CCNCC1
Ki [1]: 2.51 nM

Ki [1]: 3.98 nM
Compound: COc1ccc(C(F)(F)F)cc1NS(=O)(=O)c1ccc(OC)c(N2CCNCC2)c1

Compound: COc1ccc(S(=O)(=O)Nc2cc(Cl)cc(Cl)c2Br)cc1N1CCNCC1
Ki [1]: 3.16 nM

Compound: COc1ccc(S(=O)(=O)Nc2ccccc2C(C)C)cc1N1CCNCC1
Ki [1]: 1 nM | clearance [2]: 52 mL/min/kg

Compound: COc1ccc(S(=O)(=O)Nc2cccc(Cl)c2)cc1N1CCNCC1
Ki [1]: 1.26 nM

Compound: COc1ccc(S(=O)(=O)Nc2cc(Cl)cc(Br)c2Cl)cc1N1CCNCC1
Ki [1]: 2 nM

Compound: COc1ccc(Cl)cc1NS(=O)(=O)c1ccc(OC)c(N2CCNCC2)c1
Ki [1]: 1.26 nM

Compound: COc1ccc(S(=O)(=O)Nc2cccc(I)c2)cc1N1CCNCC1
Ki [1]: 0.501 nM | Distribution ratio (Rattus norvegicus): 0.13 | clearance [2]: 58 mL/min/kg

Ki [1]: 3.98 nM | Distribution ratio (Rattus norvegicus): 0.41 | clearance [2]: 73 mL/min/kg
Compound: COc1ccc(S(=O)(=O)N2CCc3cc(C)c(C(F)(F)F)cc32)cc1N1CCNCC1

Compound: COc1ccc(S(=O)(=O)Nc2cc(Cl)cc(Cl)c2Cl)cc1N1CCNCC1
Ki [3]: > 10000 nM | Ki [4]: > 3160 nM | Ki [5]: > 10000 nM | Ki [6]: > 10000 nM | Ki [7]: > 10000 nM | Ki [8]: 1000 nM | Ki [9]: 2000 nM | Ki [10]: > 10000 nM | Ki [11]: 2 nM | Ki [1]: 2 nM | Distribution ratio (Rattus norvegicus): 0.02 | bioavailability [12]: > 80% | clearance [2]: 2 mL/min/kg | Ki [13]: > 3980 nM | Ki (D(3) dopamine receptor): > 3980 nM | Ki (D(2) dopamine receptor): > 10000 nM | Ki [14]: 3980 nM

Compound: COc1ccc(S(=O)(=O)Nc2c(F)cc(Br)cc2F)cc1N1CCNCC1
Ki [1]: 158 nM

Compound: COc1ccc(S(=O)(=O)Nc2cc(F)cc(F)c2Cl)cc1N1CCNCC1
Ki [1]: 31.6 nM
